ChEMBL document CHEMBL4325889, “Natural products hybrids: 3,5,4'-Trimethoxystilbene-5,6,7-trimethoxyflavone chimeric analogs as potential cytotoxic agents against diverse human cancer cells” (Eur J Med Chem, 2019)

Tests used:
Format in all cases: functional
NCI-H226 = experiment: Growth inhibition of human NCI-H226 cells at 10 uM after 48 hrs by SRB assay relative to control; details: NCI-H226, 48 h, read-out: GI
Summary of the method: (§1)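 Screened at the National Cancer Institute by the standard NCI protocol using the sulforhodamine B assay, which measures cellular protein. Single dose of 10 µM. Result is percent growth inhibition; values above 100% mean cell number fell below the initial population. Values are the average of duplicates.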

ACHN = experiment: Growth inhibition of human ACHN cells at 10 uM after 48 hrs by SRB assay relative to control; details: read-out: GI; summary of the method: as §1
A549 = experiment: Growth inhibition of human A549 cells at 10 uM after 48 hrs by SRB assay relative to control; details: A549, 48 h, read-out: GI; summary of the method: as §1
786-0 = experiment: Growth inhibition of human 786-0 cells at 10 uM after 48 hrs by SRB assay relative to control; details: 786-0, 48 h, read-out: GI; summary of the method: as §1
NCI-H460 = experiment: Growth inhibition of human NCI-H460 cells at 10 uM after 48 hrs by SRB assay relative to control; details: NCI-H460, 48 h, read-out: GI; summary of the method: as §1
NCI-H522 = experiment: Growth inhibition of human NCI-H522 cells at 10 uM after 48 hrs by SRB assay relative to control; details: NCI-H522, 48 h, read-out: GI; summary of the method: as §1
OVCAR-5 = experiment: Growth inhibition of human OVCAR5 cells at 10 uM after 48 hrs by SRB assay relative to control; details: OVCAR-5, 48 h, read-out: GI; summary of the method: as §1
SW-620 = experiment: Growth inhibition of human SW620 cells at 10 uM after 48 hrs by SRB assay relative to control; details: SW-620, 48 h, read-out: GI
Summary of the method: (§2)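 NCI screen against its human cancer cell line panel by the standard NCI protocol, SRB protein stain. Single dose of 10 μM. Percent growth inhibition versus control; values above 100% mean the cell population fell below the starting number. Each value is the mean of duplicates.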

SK-MEL-2 = experiment: Growth inhibition of human SK-MEL-2 cells at 10 uM after 48 hrs by SRB assay relative to control; details: SK-MEL-2, 48 h, read-out: GI; summary of the method: as §1
PC-3 = experiment: Growth inhibition of human PC3 cells at 10 uM after 48 hrs by SRB assay relative to control; details: PC-3, 48 h, read-out: GI; summary of the method: as §1
TK-10 = experiment: Growth inhibition of human TK10 cells at 10 uM after 48 hrs by SRB assay relative to control; details: TK-10, 48 h, read-out: GI; summary of the method: as §2
OVCAR-8 = experiment: Growth inhibition of human OVCAR8 cells at 10 uM after 48 hrs by SRB assay relative to control; details: OVCAR-8, 48 h, read-out: GI; summary of the method: as §1
BT-549 = experiment: Growth inhibition of human BT549 cells at 10 uM after 48 hrs by SRB assay relative to control; details: BT-549, 48 h, read-out: GI; summary of the method: as §1
LOX IMVI = experiment: Growth inhibition of human LOXIMVI cells at 10 uM after 48 hrs by SRB assay relative to control; details: read-out: GI; summary of the method: as §1
MDA-MB-468 = experiment: Growth inhibition of human MDA-MB-468 cells at 10 uM after 48 hrs by SRB assay relative to control; details: MDA-MB-468, 48 h, read-out: GI; summary of the method: as §1
KM12 = experiment: Growth inhibition of human KM12 cells at 10 uM after 48 hrs by SRB assay relative to control; details: KM12, 48 h, read-out: GI; summary of the method: as §1
RXF 393 = experiment: Growth inhibition of human RXF393 cells at 10 uM after 48 hrs by SRB assay relative to control; details: RXF 393, 48 h, read-out: GI; summary of the method: as §1
SF-268 = experiment: Growth inhibition of human SF268 cells at 10 uM after 48 hrs by SRB assay relative to control; details: SF-268, 48 h, read-out: GI; summary of the method: as §1
SR = experiment: Growth inhibition of human SR cells at 10 uM after 48 hrs by SRB assay relative to control; details: read-out: GI; summary of the method: as §2
MOLT-4 = experiment: Growth inhibition of human MOLT4 cells at 10 uM after 48 hrs by SRB assay relative to control; details: MOLT-4, 48 h, read-out: GI; summary of the method: as §1
HCT-15 = experiment: Growth inhibition of human HCT15 cells at 10 uM after 48 hrs by SRB assay relative to control; details: HCT-15, 48 h, read-out: GI; summary of the method: as §1

SMILES | inhibition of growth at 10 µM (NCI-H226) [%] | inhibition of growth at 10 µM (ACHN) [%] | inhibition of growth at 10 µM (A549) [%] | inhibition of growth at 10 µM (786-0) [%] | inhibition of growth at 10 µM (NCI-H460) [%] | inhibition of growth at 10 µM (NCI-H522) [%] | inhibition of growth at 10 µM (OVCAR-5) [%] | inhibition of growth at 10 µM (SW-620) [%] | inhibition of growth at 10 µM (SK-MEL-2) [%] | inhibition of growth at 10 µM (PC-3) [%] | inhibition of growth at 10 µM (TK-10) [%] | inhibition of growth at 10 µM (OVCAR-8) [%] | inhibition of growth at 10 µM (BT-549) [%] | inhibition of growth at 10 µM (LOX IMVI) [%] | inhibition of growth at 10 µM (MDA-MB-468) [%] | inhibition of growth at 10 µM (KM12) [%] | inhibition of growth at 10 µM (RXF 393) [%] | inhibition of growth at 10 µM (SF-268) [%] | inhibition of growth at 10 µM (SR) [%] | inhibition of growth at 10 µM (MOLT-4) [%] | also measured
COc1cc2oc(-c3cccc(C(=O)Nc4ccc5c(c4)OCO5)c3)cc(=O)c2c(OC)c1OC | 21.2 | 10.2 | 25.5 | 7.44 | 26.9 | 26.9 | 16.4 | -4.89 | -2.38 | 26.5 | 16.1 | 45.9 | 42.4 | 81.5 | 1.72 | 32.7 | 29 | 12.5 | 52.4 | 35.2 | inhibition of growth at 10 µM (HCT-15): 28.2%
COc1cccc(C(=O)Nc2cccc(-c3cc(=O)c4c(O)c(OC)c(OC)cc4o3)c2)c1 | 36.3 | 35.5 | 35.4 | 26.7 | 45.6 | 56.9 | 9.51 | 19 | 21.6 | 59.6 | 16.7 | 50.7 | 34.2 | 57.6 | 28.8 | 43.7 | 1.37 | 29.8 | 54.8 | 49.3 | inhibition of growth at 10 µM (HCT-15): 58.4%
COc1cccc(NC(=O)c2cccc(-c3cc(=O)c4c(OC)c(OC)c(OC)cc4o3)c2)c1 | 36.7 | 37.5 | 37.2 | 31.1 | 39.9 | 53.4 | 9.93 | 10.4 | 24.3 | 42.9 | 21.2 | 53 | 45.8 | 50.1 | 21 | 46.3 | 52.1 | 36.9 | 58.1 | 51.5 | inhibition of growth at 10 µM (HCT-15): 45.3%
COc1ccccc1NC(=O)c1cccc(-c2cc(=O)c3c(OC)c(OC)c(OC)cc3o2)c1 | 37.2 | 43.8 | 31.1 | 39.2 | 41.1 | 56.5 | 18.6 | 12.2 | 14.4 | 43.6 | 10.4 | 42.7 | 44.9 | 52.1 | 24.3 | 34.8 | 29.3 | 29.3 | 32.4 | 38.7 | inhibition of growth at 10 µM (HCT-15): 48.4%
COc1cccc(NC(=O)c2cccc(-c3cc(=O)c4c(O)c(OC)c(OC)cc4o3)c2)c1 | 41.5 | 33.8 | 26.6 | 14.2 | 31.4 | 59.8 | 8.5 | 18.4 | 2.64 | 39.3 | 6.27 | 62.5 | 30.5 | 36.8 | 46 | 35.5 | 25.8 | 22.9 | 47.7 | 24.2 | inhibition of growth at 10 µM (HCT-15): 25.7%
COc1ccccc1NC(=O)c1cccc(-c2cc(=O)c3c(O)c(OC)c(OC)cc3o2)c1 | 23.9 | 9.27 | 18.5 | 9.66 | -3.83 | 26.6 | 8.1 | -0.74 | 14.1 | 25.1 | 14.1 | 35.2 | 10.8 | 16.7 | 9.38 | 0.81 | 21.8 | 12.9 | 21.5 | 27.9 | inhibition of growth at 10 µM (HCT-15): 13%
COc1ccc(C(=O)Nc2cccc(-c3cc(=O)c4c(OC)c(OC)c(OC)cc4o3)c2)cc1 | 30.1 | 53 | 35.3 | 45 | 57.9 | 55.5 | 4.43 | 12 | 38.7 | 68.1 | 23.3 | 42.1 | 48.6 | 58.1 | 24.8 | 53.7 | 46.4 | 41.6 | 71.4 | 76.7 | inhibition of growth at 10 µM (HCT-15): 54.8%
COc1ccc(NC(=O)c2cccc(-c3cc(=O)c4c(O)c(OC)c(OC)cc4o3)c2)cc1 | 8.07 | 16.4 | 18.7 | 57 | 7.3 | 20.6 | 2.51 | -1.58 | 16.6 | 13.8 | -5.09 | 19.4 | 69 | 20.2 | 15.7 | -3.03 | 8.01 | 45.4 | 19.2 | -2.73 | inhibition of growth at 10 µM (HCT-15): -7.36%
COc1ccc(C(=O)Nc2cccc(-c3cc(=O)c4c(O)c(OC)c(OC)cc4o3)c2)cc1 | 41.4 | 23.7 | 15.1 | 24.5 | 17.4 | 34.4 | 0.04 | 9.52 | 16.6 | 19.6 | 18.4 | 35.5 | 9.6 | 6.47 | -6.18 | -0.05 | 4.27 | 13.9 | 20.8 | 19.1 | inhibition of growth at 10 µM (HCT-15): 7.47%
